Assay results published in publication PMC4297623 (Nature, 2011).
Where two headings read alike, the source gives them in different places. One block for each compound: values may come before it.

Experiments:
[1] = biological target: T1, EBI2 (Homo sapiens, UniProt P32249); assay type: cell-based
[2] = system: EBV-infected human B cell line; assay: Transwell migration of EBV-infected B cells; assay type: cell-based; settings: transwell assay; bell shaped activity curve
Procedure, shortened: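 Transwell chemotaxis of an EBV-infected human B cell line toward oxysterol test compounds in the lower chamber. Samples run in duplicate.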

[3] = system: 31 different GPCRs; assay: Panel of GPCR assays; assay type: cell-based
[4] = system: 8 different nuclear hormone receptors including LXR; assay: Panel of reporter gene assays against nuclear hormone receptors; assay type: cell-based; settings: 8 nuclear hormone receptors including LXR
[5] = system: Parental cells lacking the EBI2 receptor; assay: Calcium mobilization in parental cell line lacking EBI2; assay type: cell-based; settings: parental cell line without EBI2
[6] = system: bone marrow-derived dendritic cells; assay: Transwell migration of bone marrow-derived dendritic cells; assay type: cell-based, mice; settings: transwell assay
Procedure, shortened: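 Dendritic cells derived from the bone marrow of wild-type and Ebi2(−/−) mice, tested side by side for transwell migration toward oxysterol test compounds. Samples run in quadruplicate.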

[7] = system: RS11846 cells; assay: Transwell migration of RS11846 cells; assay type: cell-based; settings: transwell assay
[8] = biological target: T1, EBI2; assay: Calcium mobilization; assay type: cell-based
[9] = system: EBI2 expressing cell line (M12); assay: Migration bioassay with EBI2 expressing reporter cell line; assay type: cell-based; settings: attraction of EBI2 expressing cell line (Fig. S8c)
Procedure, shortened: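 Chemoattraction bioassay: M12 reporter cells, with or without EBI2, exposed to the oxysterol ligand; read-out is migration of cells toward it. The same assay was also run on spleen and lymph node tissue extracts from wild-type and Ch25h-deficient mice.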

[10] = biological target: T1, EBI2; assay: Radioligand binding to membranes from EBI2 expressing CHO cells
[11] = biological target: T1, EBI2; assay: GTPγ35S binding functional assay; assay type: biochemical
[12] = system: Membranes from parental cells lacking EBI2 receptor; assay: Radioligand binding to membranes from parental cells lacking EBI2; settings: data not shown
[13] = read-out: Ca^2+ Fluorescence EC50, FLIPR, CHO cells stably expressing EBI2, n = 3-4, ± standard deviation
[14] = read-out: [^3H]-7α, 25-OHC Binding IC50, displacement of 10 nM 3H-7α, 25-OHC from membranes of EBI2 expressing CHO cells, n = 3-4, ± standard deviation
[15] = read-out: GTPγ^35S Binding EC50, n = 3-4, ± standard deviation

T1 sequence (P32249 whole entry): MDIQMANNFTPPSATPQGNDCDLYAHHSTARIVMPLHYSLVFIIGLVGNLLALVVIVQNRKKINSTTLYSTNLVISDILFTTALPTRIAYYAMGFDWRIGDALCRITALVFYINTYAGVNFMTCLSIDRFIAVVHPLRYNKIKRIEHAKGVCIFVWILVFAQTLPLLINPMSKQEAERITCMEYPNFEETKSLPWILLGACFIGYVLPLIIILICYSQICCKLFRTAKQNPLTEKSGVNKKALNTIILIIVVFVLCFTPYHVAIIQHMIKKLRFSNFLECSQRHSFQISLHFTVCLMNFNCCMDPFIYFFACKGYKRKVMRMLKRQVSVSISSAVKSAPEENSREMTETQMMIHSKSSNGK

activation of EBI2 ([1]; initial test of candidates (Fig. S3)): did not activate EBI2
Compound: CO[C@H]1C=C2C[C@@H](O)CC[C@]2(C)[C@H]2CC[C@]3(C)[C@@H]([C@H](C)CCCC(C)C)CC[C@H]3[C@H]12 [7-methoxy derivate of 7β-OHC]

Compound: C[C@H](CCCC(C)(C)O)[C@H]1CC[C@H]2[C@@H]3[C@H](O)C=C4C[C@@H](O)CC[C@]4(C)[C@H]3CC[C@]12C [7α, 25-OHC, 5-cholesten-3β, 7α, 25-triol]
chemoattraction of EBV-infected B cells [2]: can potently attract
interaction with other GPCRs [3]: In none of these assays did we see a significant interaction
interaction with nuclear hormone receptors [4]: In none of these assays did we see a significant interaction
calcium response of parental cells lacking EBI2 [5]: did not respond
migration of BMDC from wild type and Ebi2(−/−) animals [6]: only wild type cells migrate
chemoattraction of RS11846 cells ([7]; bell shaped activity curve): can potently attract
EC50 [8]: 2 ± 2 nM
sensitivity of bioassay [9]: subnanomolar sensitivity

EC50 [8, 13]: 5 ± 4 nM
IC50 [10, 14]: 362 ± 32 nM
EC50 [11, 15]: 5 ± 2 nM
Compound: C[C@@H](CO)CCC[C@@H](C)[C@H]1CC[C@H]2[C@@H]3[C@H](O)C=C4C[C@@H](O)CC[C@]4(C)[C@H]3CC[C@]12C [7α, 27-OHC]
interaction with other GPCRs [3]: In none of these assays did we see a significant interaction
interaction with nuclear hormone receptors [4]: In none of these assays did we see a significant interaction

Compound: C[C@H](CCCC(C)(C)O)[C@H]1CC[C@H]2[C@@H]3[C@@H](O)C=C4C[C@@H](O)CC[C@]4(C)[C@H]3CC[C@]12C [7β, 25-OHC, cholest-5-ene-3β, 7β, 25-triol]
EC50 [1]: ~50 nM

EC50 [8, 13]: 310 ± 261 nM
IC50 [10, 14]: > 10000 nM
EC50 [11, 15]: 125 ± 66 nM
Compound: C[C@@H](CO)CCC[C@@H](C)[C@H]1CC[C@H]2[C@@H]3[C@@H](O)C=C4C[C@@H](O)CC[C@]4(C)[C@H]3CC[C@]12C [7β, 27-OHC]

EC50 [8, 13]: 3030 ± 2640 nM
IC50 [10, 14]: > 10000 nM
EC50 [11, 15]: 727 ± 232 nM
Compound: C[C@H](CCCC(C)(C)O)[C@H]1CC[C@H]2[C@@H]3CC=C4C[C@@H](O)CC[C@]4(C)[C@H]3CC[C@]12C [25-OHC]

Compound: [3H]C1(O)C=C2CC(O)CCC2(C)C2CCC3(C)C(C(C)CCCC(C)(C)O)CCC3C21 (stereo not drawn) [[^3H]-7α, 25-OHC]
binding of radioligand to membranes from parental cells [12]: did not bind

specific binding of radioligand to EBI2 membranes ([10]; EBI2 membranes): no specific binding
Compound: [3H]C1(O)C=C2CC(O)CCC2(C)C2CCC3(C)C(C(C)CCCC(C)(C)O)CCC3C21 (stereo not drawn) [[^3H]-7β, 25-OHC]

EC50 [8]: > 10000 nM
IC50 [10]: > 10000 nM
EC50 [11]: > 10000 nM
Compound: CC(C)CCC[C@@H](C)[C@H]1CC[C@H]2[C@@H]3CC=C4C[C@@H](O)CC[C@]4(C)[C@H]3CC[C@]12C [cholesterol]

Compound: pertussis toxin
effect on oxysterol-mediated attraction of RS11846 cells ([7]; presence of pertussis toxin): could be blocked
